Screens as filed in PubChem BioAssay.
The list is not random: actives were taken first. Their share in the collection is about 3.5%.
AHR act = AHR activators, primary screen, cell-based, luminescence, luciferase reporter, human; Aryl hydrocarbon receptor (Homo sapiens), P35869; AHR-responsive luciferase reporter cells; activation, % at 5 µM; 320,000 tested, 2.5% active; AID 2796, 2010; in the data active = activation above about 47%;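 also: 0% = vehicle wells and 100% = reference agonist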
Target sequence (P35869 whole entry, looked up): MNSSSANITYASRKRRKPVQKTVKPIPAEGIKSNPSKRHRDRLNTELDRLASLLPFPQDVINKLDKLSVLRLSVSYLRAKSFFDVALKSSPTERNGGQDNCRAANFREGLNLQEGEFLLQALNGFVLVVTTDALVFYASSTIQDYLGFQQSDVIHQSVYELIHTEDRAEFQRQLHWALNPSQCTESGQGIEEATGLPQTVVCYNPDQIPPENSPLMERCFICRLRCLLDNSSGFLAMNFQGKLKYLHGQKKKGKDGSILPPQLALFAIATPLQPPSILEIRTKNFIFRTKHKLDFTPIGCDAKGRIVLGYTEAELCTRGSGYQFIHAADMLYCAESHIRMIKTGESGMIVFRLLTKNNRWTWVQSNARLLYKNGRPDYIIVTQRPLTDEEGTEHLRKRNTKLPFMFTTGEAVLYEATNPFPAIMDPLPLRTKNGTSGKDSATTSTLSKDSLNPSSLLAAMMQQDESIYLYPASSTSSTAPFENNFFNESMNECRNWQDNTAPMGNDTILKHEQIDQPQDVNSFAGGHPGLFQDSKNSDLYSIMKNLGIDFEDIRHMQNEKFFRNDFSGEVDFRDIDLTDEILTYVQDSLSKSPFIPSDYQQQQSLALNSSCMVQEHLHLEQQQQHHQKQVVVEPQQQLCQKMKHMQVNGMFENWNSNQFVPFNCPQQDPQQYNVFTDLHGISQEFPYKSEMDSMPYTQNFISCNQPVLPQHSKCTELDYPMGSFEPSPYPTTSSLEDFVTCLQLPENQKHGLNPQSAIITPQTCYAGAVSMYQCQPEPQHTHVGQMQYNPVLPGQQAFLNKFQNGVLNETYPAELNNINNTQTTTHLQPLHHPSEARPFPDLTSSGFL
KLK5 inh = human KLK5 protease inhibitors, primary screen, biochemical, 1536-well | Kallikrein-5 (Homo sapiens), Q9Y337 | recombinant hK5, fluorogenic AMC substrate cleavage | inhibition, % at 5 µM | 210,000 tested, 0.59% active | AID 873, 2007;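 active = inhibition of 40% or more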;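 also: 0% = enzyme controls without compound and 100% = no-enzyme blanks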
thrombin 1536 = human alpha-thrombin inhibitors, primary screen, counter-screen for coagulation protease inhibitor project, biochemical, 1536-well, fluorogenic AMC substrate. Prothrombin (Homo sapiens), P00734. Boc-VPR-AMC fluorogenic substrate cleavage. 220,000 tested, 0.26% active. inhibition, % at 5 µM. AID 1046, 2008;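 active = inhibition at or above 40%; inactive = inhibition below 40%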;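 also: 0% = enzyme with no compound and 100% = wells without enzyme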
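System – human alpha-thrombin protein · Reagent – Boc-VPR-AMC substrate, 15 µM final · Compound – 5 µM single dose in 0.2% DMSO · Schedule – reaction at room temperature · Technique – AMC fluorescence at 355 nm excitation and 460 nm emission · Read-out basis – % inhibition relative to enzyme controls and enzyme-free blanks · Control set – no-compound enzyme wells and no-enzyme blanks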
FXIIa inh 1536 = human FXIIa protease inhibitors, primary screen, biochemical, 1536-well | Coagulation factor XII (Homo sapiens), P00748 | purified FXIIa, Boc-QGR-AMC fluorogenic substrate, 2 h | inhibition, % at 5 µM | 220,000 tested, 0.3% active | AID 800, 2007; in the data active = inhibition above about 40%;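 also: 0% = enzyme with no compound and 100% = blank without enzyme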
STAT3 activator = IL-6 driven STAT3 reporter potentiators, primary screen, U3A cells, luciferase, luminescence, MLSCN library | IL-6 STAT3-luciferase reporter; 100% = signal with IL-6 EC80 alone | activation (% of control), % at 5.6 µM | 190,000 tested, 0.91% active | AID 871, 2007;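 active = activation above the screen-wide mean of compound activation plus 3 SD, cut at about 130% in these data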;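 also: 0% = background luminescence of wells with medium and substrate only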
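System – human U3A cells carrying STAT3-luciferase construct · Probe or stimulus – Interleukin-6, 33 ng/mL · Schedule – compound 1 h, then IL-6 6 h at 37 °C · Signal – luminescence from STAT3-driven luciferase reporter · Evaluation – percent of IL-6-only median luminescence · Benchmarks – IL-6-only high control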
FXIa inh = human FXIa protease inhibitors, primary screen, biochemical, 1536-well. 220,000 tested, 0.14% active. inhibition, % at 5 µM. purified FXIa, Boc-Glu-Ala-Arg-AMC fluorogenic substrate. Coagulation factor XI (Homo sapiens), P03951;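 active = inhibition of at least 40%; inactive = inhibition below 40%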;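 also: fluorescence of freed AMC excited at 355 nm; 0% = enzyme without compound and 100% = no enzyme blank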
Active calls of the source: *; nt = no result given.

SMILES	AHR act	KLK5 inh	thrombin 1536	FXIIa inh 1536	STAT3 activator	FXIa inh
C=CCn1c(SCc2c(C)noc2C)nc2cc(C(=O)O)ccc2c1=O	-1	21	46*	21	92	11
O=C(N/N=C/c1ccc(F)cc1)c1cccc(NC(=O)c2ccc(F)cc2)c1	60*	nt	nt	nt	nt	nt
COc1ccc(C)cc1NC(=O)CSc1nnc(CC(=O)Nc2ccccc2C)n1C	2	-2	2	15	98	2
Cc1ccsc1/C=N/n1c(-c2ccccn2)n[nH]c1=S	51*	-17	-1	6	97	-3
Cc1c(Cl)cnc(NC(=O)COC(=O)CCC(=O)c2cccs2)c1Cl	nt	-7	55*	6	96	14
Cc1ccc(C(=O)c2oc3ccccc3c2NC(=O)c2cc(-c3ccccc3O)n[nH]2)cc1	51*	-6	0	10	91	-1
CCC1(C)Cc2ccccc2-c2nc(-c3ccccc3)oc(=O)c21 (stereo unspecified)	5	-21	1	3	94	4
CCC(=O)N1CCN(C(C)=O)C1c1ccccc1 (stereo unspecified)	-2	-22	-1	10	97	-5
CCNc1ccc(C(=O)NN=C2CCCC2)cc1[N+](=O)[O-]	9	6	11	12	102	3
O=C(N/N=C/c1ccco1)c1cccc(NC(=O)c2cccc(Cl)c2)c1	55*	nt	nt	nt	nt	nt
Cc1cc(C(C)(C)C)ccc1OCCn1ccnc1	50*	-4	-2	-3	95	-7
CSc1cccc(NC(=O)CN(C)S(=O)(=O)c2ccc(C)cc2)c1	1	17	14	23	98	11
Cc1cc(OCC(=O)Nc2ccc(N3CCN(C)CC3)cc2)ccc1Cl	2	nt	nt	nt	nt	nt
Cn1c(=O)c(C(=O)Nc2cccnc2)c(O)c2ccccc21	nt	nt	nt	nt	134*	nt
Cc1cc(=O)n2c(n1)SCOC2	0	35	5	43*	nt	21
CN(C)CCCNc1oc(-c2cccc(Cl)c2)nc1C#N	4	-58	-2	12	103	1
CCc1nnc(N2C(=O)c3cccc4cccc(c34)C2=O)s1	76*	-10	-1	8	135*	0
CCOC(=O)CC1C(=O)NCCN1C(=O)c1cc2c(=O)n3ccccc3nc2s1 (stereo unspecified)	4	-8	-23	-24	120	-12
CCOc1ccc(NC(=O)c2ccc(Cn3nc(C)cc3C)o2)cc1	47*	nt	nt	nt	nt	nt
O=C(COC(=O)CCS(=O)(=O)c1ccccc1)Nc1ccc(N2CCCCC2)cc1	2	nt	nt	nt	nt	nt
CCOc1ccccc1NC(=O)Nc1ccc2c(c1)CCC2	78*	nt	nt	nt	nt	nt
O=C(Nc1ccc2c(c1)OCO2)c1cncc(Br)c1	93*	3	-5	8	92	1
O=C(N/N=C/c1ccccc1Cl)c1[nH]c2ccc(Br)cc2c1-c1ccccc1	37	16	22	4	135*	1
O=C(COc1cccc2c1CCNC2=O)Nc1cccc(C(F)(F)F)c1	7	nt	nt	nt	nt	nt
O=C(c1cc(-c2ccc(Cl)cc2)on1)N1CCOCC1	-4	3	-2	9	66	4
SMILES	AHR act	KLK5 inh	thrombin 1536	FXIIa inh 1536	STAT3 activator	FXIa inh
CCOC(=O)c1ccc2c(c1)nc(-c1ccccn1)n2CC	17	nt	nt	nt	nt	nt
CCOC(=O)C1CCN(C(=O)CCn2c(=O)c3cccn3c3cccnc32)CC1	4	nt	nt	nt	nt	nt
C=C(C)c1cccc(C(C)(C)NC(=O)NNC(=O)c2ccccc2O)c1	3	nt	nt	nt	nt	nt
COC(=O)c1ccc(CNC(=O)COC(=O)C23CC4CC(CC(C4)C2)C3)cc1	2	-16	0	16	104	16
O=C(NCCN1CCOCC1)C(=O)NCC1OCCN1S(=O)(=O)c1ccccc1 (stereo unspecified)	-5	nt	nt	nt	nt	nt
CC1(C)CC(=O)C(N=Nc2ccc(Br)cc2)=C(O)C1	1	25	19	75*	nt	26
Cc1ccc(NN=C2c3ccccc3-c3ccccc32)cc1	68*	4	0	10	125	5
COCCCNC(=S)NC1CC2CCCC(C1)N2Cc1cccs1 (stereo unspecified)	-1	-19	-3	7	105	-23
Cc1ccc(C(=O)C(c2ccccc2)N2Cc3ccccc3C2=N)cc1 (stereo unspecified)	65*	-9	-8	5	100	3
COc1ccc(-c2cc3ccc(F)cc3cn2)cc1	47*	nt	nt	nt	nt	nt
CCN=C1SCC(=O)N1c1ccc(OC)cc1	-2	44*	14	11	102	7
Cc1cc(C)cc(OCCCn2ccnc2)c1	37	nt	nt	nt	nt	nt
Cn1cnc2cc(NCc3cccs3)ccc21	50*	29	14	26	100	32
c1cncc(-c2nc(NCc3ccco3)c3ccccc3n2)c1	29	14	2	10	125	3
COc1ccc(OC)c(Nc2nc(=O)c3cccnc3s2)c1	nt	-2	12	11	101	1
CCOc1ccc(NC(=O)C(C)O)c(NS(=O)(=O)c2ccc(CCNC(C)=O)cc2)c1 (stereo unspecified)	1	79*	104*	-1	95	3
Cc1ccc2nc(SC(C)C(=O)Nc3cccc([N+](=O)[O-])c3)[nH]c2c1 (stereo unspecified)	66*	-2	0	12	106	7
Cc1cc(C)cc(NC(=O)[C@H](NC(=O)[C@@H]2Cc3ccccc3CN2)c2ccccc2)c1	7	nt	nt	nt	nt	nt
COc1ccc(-c2[nH]c(-c3ccc(Cl)cc3)nc2SCC(=O)Nc2nccs2)cc1	62*	-11	0	-1	109	-5
O=C(c1ccccc1Cl)c1c(O)c2ccccc2oc1=O	55*	nt	nt	nt	nt	nt
CC(C)c1nc(SCc2c(F)cccc2Cl)c2c(=O)n(C)c(=O)n(C)c2n1	8	65*	15	23	103	10
Cc1cc(C(=O)CCl)c(C)n1CCc1ccc(Cl)cc1	-8	nt	-1	7	96	2
COc1cc2ccccc2cc1C(=O)Nc1ccc(N2CCN(C)CC2)cc1	33	nt	nt	nt	nt	nt
COc1ccc(CC2NCCC3=CC(=O)CCC32)cc1O (stereo unspecified)	4	nt	nt	nt	nt	nt
